Here are results for one molecule from ChEMBL document CHEMBL3098028, “Synthesis and in vitro and in vivo pharmacological evaluation of new 4-aminoquinoline-based compounds” (ACS Med Chem Lett, 2013).

SMILES strings stand for the structures. Values after ≈ are worked out from the molar mass of the structure shown.

In one series the target is T1, Cytochrome P450 2A6 (Homo sapiens, UniProt P11509).
T1 sequence (P11509 whole entry): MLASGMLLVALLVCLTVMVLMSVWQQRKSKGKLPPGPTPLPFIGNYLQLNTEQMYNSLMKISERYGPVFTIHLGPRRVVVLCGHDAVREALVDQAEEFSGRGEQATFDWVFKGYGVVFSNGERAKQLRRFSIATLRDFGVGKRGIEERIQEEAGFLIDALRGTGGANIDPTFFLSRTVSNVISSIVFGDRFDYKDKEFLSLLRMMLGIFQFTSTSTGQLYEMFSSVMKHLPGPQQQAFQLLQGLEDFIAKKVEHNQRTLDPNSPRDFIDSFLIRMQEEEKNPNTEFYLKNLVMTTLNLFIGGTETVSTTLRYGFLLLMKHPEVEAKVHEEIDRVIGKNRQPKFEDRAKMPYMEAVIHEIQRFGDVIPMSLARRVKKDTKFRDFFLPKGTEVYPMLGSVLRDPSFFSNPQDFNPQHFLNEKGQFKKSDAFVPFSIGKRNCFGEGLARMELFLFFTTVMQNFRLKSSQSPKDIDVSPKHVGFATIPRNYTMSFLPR
The series can be described thus: Inhibition of CYP2A6 in human liver microsomes assessed as coumarin 7-hydroxylation after 20 mins by LC-MS/MS analysis. Type of series: ADME.

In the next series the test system is CHO. The series can be described thus: Cytotoxicity against CHO cells. It is filed as cell-based. The settings on record: Cricetulus griseus.
For another series, the target named is Cytochrome P450 2C19 (Homo sapiens, UniProt P33261). The series can be described thus: Inhibition of CYP2C19 in human liver microsomes assessed as S-mephenytoin 4'-hydroxylation after 20 mins by LC-MS/MS analysis. Type of series: ADME. On the technique in general: Liver microsomes are a subcellular fraction often used to study metabolism.
Sequence of Cytochrome P450 2C19 (P33261 whole entry): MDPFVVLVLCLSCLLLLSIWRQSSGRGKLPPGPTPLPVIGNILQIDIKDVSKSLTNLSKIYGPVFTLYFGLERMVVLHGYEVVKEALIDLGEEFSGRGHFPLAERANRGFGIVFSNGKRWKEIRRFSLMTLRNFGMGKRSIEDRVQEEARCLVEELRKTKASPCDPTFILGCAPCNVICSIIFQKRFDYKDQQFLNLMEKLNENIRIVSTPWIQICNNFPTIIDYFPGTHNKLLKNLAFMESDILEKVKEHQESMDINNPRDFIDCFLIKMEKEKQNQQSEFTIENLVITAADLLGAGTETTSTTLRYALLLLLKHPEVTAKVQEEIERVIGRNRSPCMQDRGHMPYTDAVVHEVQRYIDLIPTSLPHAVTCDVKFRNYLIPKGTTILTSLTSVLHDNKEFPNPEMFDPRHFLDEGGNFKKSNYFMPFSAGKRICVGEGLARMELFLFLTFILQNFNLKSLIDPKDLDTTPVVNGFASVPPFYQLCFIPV
The target in the next series is Cytochrome P450 3A4 (Homo sapiens, UniProt P08684). The series can be described thus: Inhibition of CYP3A4 in human liver microsomes assessed as midazolam 1'-hydroxylation and testosterone 6beta-hydroxylation after 20 mins by LC-MS/MS analysis. Type of series: ADME.
Sequence of Cytochrome P450 3A4 (P08684 whole entry): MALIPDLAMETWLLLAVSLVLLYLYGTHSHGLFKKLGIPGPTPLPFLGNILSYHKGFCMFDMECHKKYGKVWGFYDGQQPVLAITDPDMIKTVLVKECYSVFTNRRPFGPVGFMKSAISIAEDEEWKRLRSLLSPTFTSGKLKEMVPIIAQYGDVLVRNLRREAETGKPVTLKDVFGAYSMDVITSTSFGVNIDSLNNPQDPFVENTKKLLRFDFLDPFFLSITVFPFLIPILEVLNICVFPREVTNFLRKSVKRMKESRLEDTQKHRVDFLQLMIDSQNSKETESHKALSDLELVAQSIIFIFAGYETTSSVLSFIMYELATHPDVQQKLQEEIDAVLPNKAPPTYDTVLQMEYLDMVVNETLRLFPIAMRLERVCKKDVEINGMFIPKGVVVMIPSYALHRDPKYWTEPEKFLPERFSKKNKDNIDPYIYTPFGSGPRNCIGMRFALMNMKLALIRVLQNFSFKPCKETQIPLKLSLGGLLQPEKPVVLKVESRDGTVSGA
Series [1] is described as follows: Kinetic solubility of the compound in 0.01 M HCl at pH 2 after 2 hrs by HPLC analysis. The conditions noted are these: read-out: Kinetic_solubility. It is filed as physicochemical.
Another series has as its target Cytochrome P450 2E1 (Homo sapiens, UniProt P05181). The series can be described thus: Inhibition of CYP2E1 in human liver microsomes assessed as chlorzoxazone 6-hydroxylation after 20 mins by LC-MS/MS analysis. Type of series: ADME.
A further series concerns the target T2, Cytochrome P450 1A2 (Homo sapiens, UniProt P05177).
T2 sequence (P05177 whole entry): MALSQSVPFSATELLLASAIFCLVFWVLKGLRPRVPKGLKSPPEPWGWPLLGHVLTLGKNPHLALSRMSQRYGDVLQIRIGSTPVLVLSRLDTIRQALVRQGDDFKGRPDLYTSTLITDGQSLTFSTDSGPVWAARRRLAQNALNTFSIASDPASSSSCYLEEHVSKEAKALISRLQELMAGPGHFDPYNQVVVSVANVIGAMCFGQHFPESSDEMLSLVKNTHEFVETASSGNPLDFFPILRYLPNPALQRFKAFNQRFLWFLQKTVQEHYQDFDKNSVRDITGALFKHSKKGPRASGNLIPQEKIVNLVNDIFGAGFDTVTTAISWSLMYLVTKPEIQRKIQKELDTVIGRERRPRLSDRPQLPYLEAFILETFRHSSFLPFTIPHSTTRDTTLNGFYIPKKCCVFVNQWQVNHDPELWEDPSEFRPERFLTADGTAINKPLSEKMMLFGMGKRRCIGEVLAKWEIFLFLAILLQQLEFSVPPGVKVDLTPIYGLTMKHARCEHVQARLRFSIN
The series can be described thus: Inhibition of CYP1A2 in human liver microsomes assessed as phenacetin O-deethylation after 20 mins by LC-MS/MS analysis. Type of series: ADME.

In series [2] the test system is Plasmodium falciparum. The series can be described thus: Antiplasmodial activity against chloroquine-resistant Plasmodium falciparum K1 after 24 hrs by [3H]hypoxanthine incorporation assay. It is filed as functional, organism-based. Put shortly: (§1)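 Antiplasmodial testing was done at the Swiss Tropical and Public Health Institute. Chloroquine, the reference drug, was tested as its diphosphate salt.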

Series [3] concerns Plasmodium falciparum. The series can be described thus: Antiplasmodial activity against chloroquine-resistant Plasmodium falciparum W2 after 24 hrs by [3H]hypoxanthine incorporation assay. Type of series: functional, organism-based. Put shortly:
as §1

For series [4], the system named is Plasmodium falciparum. The series can be described thus: Antiplasmodial activity against chloroquine-sensitive Plasmodium falciparum 3D7 after 24 hrs by [3H]hypoxanthine incorporation assay. It is filed as functional, organism-based. Put shortly:
as §1

Another series has as its target T3, Cytochrome P450 2B6 (Homo sapiens, UniProt P20813).
T3 sequence (P20813 whole entry): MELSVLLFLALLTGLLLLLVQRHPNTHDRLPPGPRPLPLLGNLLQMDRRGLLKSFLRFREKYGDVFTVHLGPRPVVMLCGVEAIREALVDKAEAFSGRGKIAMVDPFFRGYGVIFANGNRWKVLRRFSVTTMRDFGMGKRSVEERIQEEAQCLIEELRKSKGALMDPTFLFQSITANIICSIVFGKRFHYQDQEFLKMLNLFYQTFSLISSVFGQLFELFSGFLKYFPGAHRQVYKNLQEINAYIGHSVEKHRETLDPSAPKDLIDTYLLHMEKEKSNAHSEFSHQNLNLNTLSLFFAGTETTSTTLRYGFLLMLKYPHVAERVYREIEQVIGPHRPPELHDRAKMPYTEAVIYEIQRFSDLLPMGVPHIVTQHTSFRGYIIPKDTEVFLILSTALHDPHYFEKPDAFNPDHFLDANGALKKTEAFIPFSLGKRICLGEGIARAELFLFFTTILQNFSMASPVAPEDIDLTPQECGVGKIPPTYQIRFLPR
The series can be described thus: Inhibition of CYP2B6 in human liver microsomes assessed as bupropion hydroxylation after 20 mins by LC-MS/MS analysis. Type of series: ADME.

Series [5] relates to Plasmodium falciparum. The series can be described thus: Resistance index, ratio of IC50 for chloroquine-resistant Plasmodium falciparum K1 to IC50 for chloroquine-sensitive Plasmodium falciparum 3D7. Type of series: functional.
Series [6] in a line: Kinetic solubility of the compound in phosphate buffered saline at pH 7.4 after 2 hrs by HPLC analysis. Type of series: physicochemical. The conditions noted are these: read-out: Kinetic_solubility.
A further series addresses T4, Cytochrome P450 2C8 (Homo sapiens, UniProt P10632).
T4 sequence (P10632 whole entry): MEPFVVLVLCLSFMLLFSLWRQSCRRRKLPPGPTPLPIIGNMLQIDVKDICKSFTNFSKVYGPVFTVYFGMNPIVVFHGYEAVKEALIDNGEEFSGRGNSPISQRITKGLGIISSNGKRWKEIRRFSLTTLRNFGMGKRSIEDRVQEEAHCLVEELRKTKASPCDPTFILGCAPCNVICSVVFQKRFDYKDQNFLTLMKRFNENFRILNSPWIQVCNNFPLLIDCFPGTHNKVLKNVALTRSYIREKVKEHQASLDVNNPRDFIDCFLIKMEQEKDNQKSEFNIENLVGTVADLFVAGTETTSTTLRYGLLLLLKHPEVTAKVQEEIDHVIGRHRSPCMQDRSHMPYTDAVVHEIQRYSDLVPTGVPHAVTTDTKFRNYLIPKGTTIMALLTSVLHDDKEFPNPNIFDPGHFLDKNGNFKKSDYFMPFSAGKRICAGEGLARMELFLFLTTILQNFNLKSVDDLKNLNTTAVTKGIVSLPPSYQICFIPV
The series can be described thus: Inhibition of CYP2C8 in human liver microsomes assessed as paclitaxel 6alpha-hydroxylation after 20 mins by LC-MS/MS analysis. Type of series: ADME.

A further series has as its target Cytochrome P450 2D6 (Homo sapiens, UniProt P10635). The series can be described thus: Inhibition of CYP2D6 in human liver microsomes assessed as bufuralol 1'-hydroxylation after 20 mins by LC-MS/MS analysis. It is filed as ADME.
The target in a further series is Cytochrome P450 2C9 (Homo sapiens, UniProt P11712). The series can be described thus: Inhibition of CYP2C9 in human liver microsomes assessed as diclofenac 4'-hydroxylation after 20 mins by LC-MS/MS analysis. It is filed as ADME.
Sequence of Cytochrome P450 2C9 (P11712 whole entry): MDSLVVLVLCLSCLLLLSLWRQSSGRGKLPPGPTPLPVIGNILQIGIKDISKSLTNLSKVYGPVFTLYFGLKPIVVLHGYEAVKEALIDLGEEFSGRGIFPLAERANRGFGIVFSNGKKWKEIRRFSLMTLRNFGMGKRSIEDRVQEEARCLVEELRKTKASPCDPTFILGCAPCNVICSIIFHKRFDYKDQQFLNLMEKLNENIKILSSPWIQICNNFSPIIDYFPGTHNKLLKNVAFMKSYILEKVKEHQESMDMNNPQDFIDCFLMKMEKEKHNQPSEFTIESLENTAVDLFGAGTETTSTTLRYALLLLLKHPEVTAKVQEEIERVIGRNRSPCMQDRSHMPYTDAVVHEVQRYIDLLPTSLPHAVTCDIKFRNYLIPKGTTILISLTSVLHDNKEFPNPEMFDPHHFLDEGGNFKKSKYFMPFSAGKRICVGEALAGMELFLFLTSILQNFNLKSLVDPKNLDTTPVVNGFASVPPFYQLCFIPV

Sequence of Cytochrome P450 2D6 (P10635 whole entry): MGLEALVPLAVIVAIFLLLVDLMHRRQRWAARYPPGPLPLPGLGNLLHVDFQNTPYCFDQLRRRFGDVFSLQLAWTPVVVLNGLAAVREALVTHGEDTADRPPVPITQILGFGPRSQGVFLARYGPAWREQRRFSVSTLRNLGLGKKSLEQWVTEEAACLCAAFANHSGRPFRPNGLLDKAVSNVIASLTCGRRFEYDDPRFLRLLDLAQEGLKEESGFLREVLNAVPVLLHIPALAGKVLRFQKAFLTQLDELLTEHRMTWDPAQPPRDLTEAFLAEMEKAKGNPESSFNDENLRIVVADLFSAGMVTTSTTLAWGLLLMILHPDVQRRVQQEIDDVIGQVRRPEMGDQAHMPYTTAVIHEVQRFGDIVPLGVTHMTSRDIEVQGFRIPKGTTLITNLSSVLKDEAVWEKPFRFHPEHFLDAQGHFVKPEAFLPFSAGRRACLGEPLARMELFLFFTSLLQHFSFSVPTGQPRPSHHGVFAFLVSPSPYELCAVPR
Sequence of Cytochrome P450 2E1 (P05181 whole entry): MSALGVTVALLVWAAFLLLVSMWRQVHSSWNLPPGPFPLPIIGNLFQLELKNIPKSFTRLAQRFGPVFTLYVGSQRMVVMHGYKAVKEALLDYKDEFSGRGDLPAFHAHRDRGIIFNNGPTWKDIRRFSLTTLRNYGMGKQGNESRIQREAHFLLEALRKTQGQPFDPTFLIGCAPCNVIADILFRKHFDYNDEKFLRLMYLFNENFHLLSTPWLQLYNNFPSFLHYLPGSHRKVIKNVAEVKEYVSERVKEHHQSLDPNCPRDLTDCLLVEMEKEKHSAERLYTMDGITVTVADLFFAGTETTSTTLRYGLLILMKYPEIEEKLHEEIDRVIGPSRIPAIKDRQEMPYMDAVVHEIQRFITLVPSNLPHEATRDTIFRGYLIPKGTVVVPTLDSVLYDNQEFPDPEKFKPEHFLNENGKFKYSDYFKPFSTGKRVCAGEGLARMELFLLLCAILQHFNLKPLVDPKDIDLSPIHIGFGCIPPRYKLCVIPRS

In the case of `Cc1ccc(C(NCCNc2ccnc3cc(Cl)ccc23)c2nnnn2C(C)(C)C)cc1` (stereo unspecified), the IC50 – broadly, the concentration needed to halve the response being measured – at Cytochrome P450 2A6 is more than 20 µM; in the series on CHO, 185 µM; on Cytochrome P450 2C19, more than 20 µM; at Cytochrome P450 3A4, 170 nM; at Cytochrome P450 2E1 it was more than 20 µM; at Cytochrome P450 1A2 it was more than 20 µM. The IC50 in the series with Plasmodium falciparum [2] was 2 nM; in the series with Plasmodium falciparum [3], 31.1 nM; in the series with Plasmodium falciparum [4], 1 nM; on Cytochrome P450 2B6, more than 20 µM; at Cytochrome P450 2C8, 3.98 µM; on Cytochrome P450 2D6, 9.88 µM. For the same molecule, the IC50 at Cytochrome P450 2C9 stood at 10.3 µM. In addition, the figures for the solubility kinetic at 2 h in series [1] and in [6] were 127 µM (≈ 57.1 µg/mL) and 39.6 µM (≈ 17.8 µg/mL), respectively. Also, the “Ratio IC50” value in the series on Plasmodium falciparum [5] is 2.
